Measured values: ChEMBL document CHEMBL1126762, “Synthesis and anaerobic activity of novel 1-carba-1-dethiacephalosporins” (J Med Chem, 1993)
≈ marks a conversion by molar mass, not a printed value.

test system: not listed separately; assay: Area under plasma time curve determined in male rat; type: ADME, organism-based; settings: not given
Outline: (§1)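 Male Sprague-Dawley rats given 20 mg/kg i.v. in saline through an indwelling jugular vein cannula, which was also used for serial blood sampling over 6 h. Plasma drug measured by agar well diffusion bioassay with Micrococcus luteus ATCC9241 (detection limit 3.2 μg/mL plasma). AUC by Simpson's rule.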

| SMILES | AUC |
| --- | --- |
| Nc1nc(/C(=N/OCCF)C(=O)N[C@@H]2C(=O)N3C(C(=O)O)=C(Sc4ncc([N+](=O)[O-])s4)CC[C@H]23)cs1 | 11100 ng·h/mL |

test system: Eikenella corrodens; assay: Antibacterial activity against anaerobic Bacteroides corrodens 1874; type: functional; settings: not given
Outline: (§2)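 MIC by agar dilution following the NCCLS M11-A2 (2nd ed.) procedure for antimicrobial testing of anaerobic bacteria.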

| SMILES | MIC |
| --- | --- |
| Nc1nc(/C(=N/OCCF)C(=O)N[C@@H]2C(=O)N3C(C(=O)O)=C(Sc4ncc([N+](=O)[O-])s4)CC[C@H]23)cs1 | 8 µg/mL (≈ 14.3 µM) |

test system: Phocaeicola vulgatus; assay: Antibacterial activity against anaerobic Bacteroides vulgatus 1211; type: functional; settings: not given; outline: as §2

| SMILES | MIC |
| --- | --- |
| Nc1nc(/C(=N/OCCF)C(=O)N[C@@H]2C(=O)N3C(C(=O)O)=C(Sc4ncc([N+](=O)[O-])s4)CC[C@H]23)cs1 | 1 µg/mL (≈ 1.79 µM) |

test system: Bacteroides thetaiotaomicron; assay: Antibacterial activity against anaerobic Bacteroides thetaiotaomicron 1438; type: functional; settings: not given; outline: as §2

| SMILES | MIC |
| --- | --- |
| Nc1nc(/C(=N/OCCF)C(=O)N[C@@H]2C(=O)N3C(C(=O)O)=C(Sc4ncc([N+](=O)[O-])s4)CC[C@H]23)cs1 | ≤ 0.5 µg/mL |

test system: Prevotella melaninogenica; assay: Antibacterial activity against anaerobic Bacteroides melaninogenicus 1856/28; type: functional; settings: not given; outline: as §2

| SMILES | MIC |
| --- | --- |
| Nc1nc(/C(=N/OCCF)C(=O)N[C@@H]2C(=O)N3C(C(=O)O)=C(Sc4ncc([N+](=O)[O-])s4)CC[C@H]23)cs1 | 2 µg/mL (≈ 3.59 µM) |

test system: Prevotella melaninogenica; assay: Antibacterial activity against anaerobic Bacteroides melaninogenicus 2736; type: functional; settings: not given; outline: as §2

| SMILES | MIC |
| --- | --- |
| Nc1nc(/C(=N/OCCF)C(=O)N[C@@H]2C(=O)N3C(C(=O)O)=C(Sc4ncc([N+](=O)[O-])s4)CC[C@H]23)cs1 | 1 µg/mL (≈ 1.79 µM) |

test system: Bacteroides fragilis; assay: Antibacterial activity against anaerobic Bacteroides fragilis 111; type: functional; settings: not given; outline: as §2

| SMILES | MIC |
| --- | --- |
| Nc1nc(/C(=N/OCCF)C(=O)N[C@@H]2C(=O)N3C(C(=O)O)=C(Sc4ncc([N+](=O)[O-])s4)CC[C@H]23)cs1 | 4 µg/mL (≈ 7.17 µM) |

test system: Bacteroides fragilis; assay: Antibacterial activity against anaerobic Bacteroides fragilis 1877; type: functional; settings: not given; outline: as §2

| SMILES | MIC |
| --- | --- |
| Nc1nc(/C(=N/OCCF)C(=O)N[C@@H]2C(=O)N3C(C(=O)O)=C(Sc4ncc([N+](=O)[O-])s4)CC[C@H]23)cs1 | 1 µg/mL (≈ 1.79 µM) |

test system: Bacteroides fragilis; assay: Antibacterial activity against anaerobic Bacteroides fragilis 1936B; type: functional; settings: not given; outline: as §2

| SMILES | MIC |
| --- | --- |
| Nc1nc(/C(=N/OCCF)C(=O)N[C@@H]2C(=O)N3C(C(=O)O)=C(Sc4ncc([N+](=O)[O-])s4)CC[C@H]23)cs1 | 4 µg/mL (≈ 7.17 µM) |

test system: Clostridioides difficile; assay: Antibacterial activity against anaerobic Clostridium difficile 2994 strain; type: functional; settings: not given; outline: as §2

| SMILES | MIC |
| --- | --- |
| Nc1nc(/C(=N/OCCF)C(=O)N[C@@H]2C(=O)N3C(C(=O)O)=C(Sc4ncc([N+](=O)[O-])s4)CC[C@H]23)cs1 | 4 µg/mL (≈ 7.17 µM) |

test system: Clostridium perfringens; assay: Antibacterial activity against anaerobic Clostridium perfringens 81; type: functional; settings: not given
Outline: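 Agar dilution MIC following NCCLS document M11-A2 (Vol. 10, no. 15), the method for antimicrobial testing of anaerobic bacteria; value reported as minimum inhibitory concentration.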

| SMILES | MIC |
| --- | --- |
| Nc1nc(/C(=N/OCCF)C(=O)N[C@@H]2C(=O)N3C(C(=O)O)=C(Sc4ncc([N+](=O)[O-])s4)CC[C@H]23)cs1 | 1 µg/mL (≈ 1.79 µM) |

test system: Clostridium septicum; assay: Antibacterial activity against anaerobic Clostridium septicum 1128; type: functional; settings: not given; outline: as §2

| SMILES | MIC |
| --- | --- |
| Nc1nc(/C(=N/OCCF)C(=O)N[C@@H]2C(=O)N3C(C(=O)O)=C(Sc4ncc([N+](=O)[O-])s4)CC[C@H]23)cs1 | 1 µg/mL (≈ 1.79 µM) |

test system: Escherichia coli; assay: Antibacterial activity against aerobic Escherichia coli EC14; type: functional; settings: not given
Outline: (§3)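 MIC by agar dilution following the NCCLS M7-A2 (2nd ed.) procedure for bacteria that grow aerobically.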

| SMILES | MIC |
| --- | --- |
| Nc1nc(/C(=N/OCCF)C(=O)N[C@@H]2C(=O)N3C(C(=O)O)=C(Sc4ncc([N+](=O)[O-])s4)CC[C@H]23)cs1 | 0.5 µg/mL (≈ 0.897 µM) |

test system: not listed separately; assay: Antibacterial activity against anaerobic Eubacterium aerofaciens 1235; type: functional; settings: Collinsella aerofaciens; outline: as §2

| SMILES | MIC |
| --- | --- |
| Nc1nc(/C(=N/OCCF)C(=O)N[C@@H]2C(=O)N3C(C(=O)O)=C(Sc4ncc([N+](=O)[O-])s4)CC[C@H]23)cs1 | 4 µg/mL (≈ 7.17 µM) |

test system: Klebsiella aerogenes; assay: Antibacterial activity against aerobic Enterobacter aerogenes C32; type: functional; settings: not given; outline: as §3

| SMILES | MIC |
| --- | --- |
| Nc1nc(/C(=N/OCCF)C(=O)N[C@@H]2C(=O)N3C(C(=O)O)=C(Sc4ncc([N+](=O)[O-])s4)CC[C@H]23)cs1 | 1 µg/mL (≈ 1.79 µM) |

test system: not listed separately; assay: Antibacterial activity against anaerobic Fusobacterium symbiosum 1470; type: functional, fusobacterium symbosium; settings: not given; outline: as §2

| SMILES | MIC |
| --- | --- |
| Nc1nc(/C(=N/OCCF)C(=O)N[C@@H]2C(=O)N3C(C(=O)O)=C(Sc4ncc([N+](=O)[O-])s4)CC[C@H]23)cs1 | 1 µg/mL (≈ 1.79 µM) |

test system: Fusobacterium necrophorum; assay: Antibacterial activity against anaerobic Fusobacterium necrophorum 6054A; type: functional; settings: not given; outline: as §2

| SMILES | MIC |
| --- | --- |
| Nc1nc(/C(=N/OCCF)C(=O)N[C@@H]2C(=O)N3C(C(=O)O)=C(Sc4ncc([N+](=O)[O-])s4)CC[C@H]23)cs1 | ≤ 0.5 µg/mL |

test system: Haemophilus influenzae; assay: Antibacterial activity against aerobic Haemophilus influenzae RES 76; type: functional; settings: not given; outline: as §3

| SMILES | MIC |
| --- | --- |
| Nc1nc(/C(=N/OCCF)C(=O)N[C@@H]2C(=O)N3C(C(=O)O)=C(Sc4ncc([N+](=O)[O-])s4)CC[C@H]23)cs1 | 0.008 µg/mL (≈ 0.0143 µM) |

test system: Klebsiella pneumoniae; assay: Antibacterial activity against aerobic Klebsiella pneumoniae X26; type: functional; settings: not given; outline: as §3

| SMILES | MIC |
| --- | --- |
| Nc1nc(/C(=N/OCCF)C(=O)N[C@@H]2C(=O)N3C(C(=O)O)=C(Sc4ncc([N+](=O)[O-])s4)CC[C@H]23)cs1 | 0.008 µg/mL (≈ 0.0143 µM) |

test system: Peptostreptococcus anaerobius; assay: Antibacterial activity against anaerobic Peptostreptococcus anaerobius 1451; type: functional; settings: not given; outline: as §2

| SMILES | MIC |
| --- | --- |
| Nc1nc(/C(=N/OCCF)C(=O)N[C@@H]2C(=O)N3C(C(=O)O)=C(Sc4ncc([N+](=O)[O-])s4)CC[C@H]23)cs1 | ≤ 0.5 µg/mL |

test system: not listed separately; assay: Antibacterial activity against anaerobic Peptostreptococcus intermedius 1264; type: functional; settings: not given; outline: as §2

| SMILES | MIC |
| --- | --- |
| Nc1nc(/C(=N/OCCF)C(=O)N[C@@H]2C(=O)N3C(C(=O)O)=C(Sc4ncc([N+](=O)[O-])s4)CC[C@H]23)cs1 | ≤ 0.5 µg/mL |

test system: Pseudomonas aeruginosa; assay: Antibacterial activity against aerobic Pseudomonas aeruginosa X239 strain; type: functional; settings: not given; outline: as §3

| SMILES | MIC |
| --- | --- |
| Nc1nc(/C(=N/OCCF)C(=O)N[C@@H]2C(=O)N3C(C(=O)O)=C(Sc4ncc([N+](=O)[O-])s4)CC[C@H]23)cs1 | > 128 µg/mL |

test system: not listed separately; assay: Antibacterial activity against anaerobic Peptococcus asaccharolyticus 1302; type: functional; settings: Peptoniphilus asaccharolyticus; outline: as §2

| SMILES | MIC |
| --- | --- |
| Nc1nc(/C(=N/OCCF)C(=O)N[C@@H]2C(=O)N3C(C(=O)O)=C(Sc4ncc([N+](=O)[O-])s4)CC[C@H]23)cs1 | ≤ 0.5 µg/mL |

test system: Anaerococcus prevotii; assay: Antibacterial activity against anaerobic Peptococcus prevoti 1281; type: functional; settings: not given; outline: as §2

| SMILES | MIC |
| --- | --- |
| Nc1nc(/C(=N/OCCF)C(=O)N[C@@H]2C(=O)N3C(C(=O)O)=C(Sc4ncc([N+](=O)[O-])s4)CC[C@H]23)cs1 | ≤ 0.5 µg/mL |

test system: Cutibacterium acnes; assay: Antibacterial activity against anaerobic Propionibacterium acnes 79; type: functional; settings: not given; outline: as §2

| SMILES | MIC |
| --- | --- |
| Nc1nc(/C(=N/OCCF)C(=O)N[C@@H]2C(=O)N3C(C(=O)O)=C(Sc4ncc([N+](=O)[O-])s4)CC[C@H]23)cs1 | ≤ 0.5 µg/mL |

test system: Staphylococcus epidermidis; assay: Antibacterial activity against aerobic Staphylococcus epidermidis 222; type: functional; settings: not given; outline: as §3

| SMILES | MIC |
| --- | --- |
| Nc1nc(/C(=N/OCCF)C(=O)N[C@@H]2C(=O)N3C(C(=O)O)=C(Sc4ncc([N+](=O)[O-])s4)CC[C@H]23)cs1 | 1 µg/mL (≈ 1.79 µM) |

test system: Streptococcus pneumoniae; assay: Antibacterial activity against aerobic Streptococcus pneumoniae PARK; type: functional; settings: not given; outline: as §3

| SMILES | MIC |
| --- | --- |
| Nc1nc(/C(=N/OCCF)C(=O)N[C@@H]2C(=O)N3C(C(=O)O)=C(Sc4ncc([N+](=O)[O-])s4)CC[C@H]23)cs1 | 0.008 µg/mL (≈ 0.0143 µM) |

test system: Staphylococcus aureus; assay: Antibacterial activity against aerobic Staphylococcus aureus X1.1 strain; type: functional; settings: not given; outline: as §3

| SMILES | MIC |
| --- | --- |
| Nc1nc(/C(=N/OCCF)C(=O)N[C@@H]2C(=O)N3C(C(=O)O)=C(Sc4ncc([N+](=O)[O-])s4)CC[C@H]23)cs1 | 0.125 µg/mL (≈ 0.224 µM) |

test system: not listed separately; assay: Maximum concentration reached following intravenous administration in male rat; type: ADME, organism-based; set-up: route intravenous; settings: in vivo; outline: as §1

| SMILES | Cmax |
| --- | --- |
| Nc1nc(/C(=N/OCCF)C(=O)N[C@@H]2C(=O)N3C(C(=O)O)=C(Sc4ncc([N+](=O)[O-])s4)CC[C@H]23)cs1 | 54.2 µg/mL |
